Experimental data as given in ChEMBL document CHEMBL1148251, “Syntheses of sphingosine-1-phosphate analogues and their interaction with EDG/S1P receptors” (Bioorg Med Chem Lett, 2004).

Experiments:
Type in all cases: cell-based
[1] = target: Sphingosine 1-phosphate receptor 1 (Homo sapiens) (UniProt P21453); assay: Percent binding affinity to displace radioligand [3H]SIP from Sphingosine 1-phosphate receptor Edg-1 expressed in CHO cells
Summary of the method: (§1)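 Whole transfected CHO cells (Edg-1, Edg-3 or Edg-5; mock-transfected control), confluent, rinsed twice in ice-cold buffer (20 mM Tris–HCl pH 7.5, 100 mM NaCl, 15 mM NaF, 0.4% BSA), then held on ice 90 min with 2 nM [3H]-S1P ± 1 µM test ligand. Unbound label washed off, cells solubilized in SDS/NaOH/Na2CO3, bound radioactivity counted by liquid scintillation; duplicate determinations, mean ± SD.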

[2] = target: Sphingosine 1-phosphate receptor 2 (Homo sapiens) (UniProt O95136); assay: Percent binding affinity to displace radioligand [3H]-SIP from EDG-5/S1P2 receptors expressed in CHO cells; summary of the method: as §1
[3] = target: Sphingosine 1-phosphate receptor 3 (Homo sapiens) (UniProt Q99500); assay: Percent binding affinity to displace radioligand [3H]SIP from EDG-3/S1P3 receptors expressed in CHO cells; summary of the method: as §1
Sequence of Sphingosine 1-phosphate receptor 3 (Homo sapiens) (Q99500 whole entry): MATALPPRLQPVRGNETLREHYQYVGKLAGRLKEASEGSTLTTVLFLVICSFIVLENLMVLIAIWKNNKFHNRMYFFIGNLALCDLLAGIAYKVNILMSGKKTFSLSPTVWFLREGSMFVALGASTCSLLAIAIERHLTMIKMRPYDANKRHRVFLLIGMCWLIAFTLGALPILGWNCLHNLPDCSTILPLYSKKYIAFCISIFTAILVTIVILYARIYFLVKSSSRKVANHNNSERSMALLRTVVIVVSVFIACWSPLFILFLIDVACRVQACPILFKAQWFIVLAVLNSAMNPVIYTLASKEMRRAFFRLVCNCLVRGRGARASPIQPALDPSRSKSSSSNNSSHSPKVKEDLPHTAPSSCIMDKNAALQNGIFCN

Sequence of Sphingosine 1-phosphate receptor 1 (Homo sapiens) (P21453 whole entry): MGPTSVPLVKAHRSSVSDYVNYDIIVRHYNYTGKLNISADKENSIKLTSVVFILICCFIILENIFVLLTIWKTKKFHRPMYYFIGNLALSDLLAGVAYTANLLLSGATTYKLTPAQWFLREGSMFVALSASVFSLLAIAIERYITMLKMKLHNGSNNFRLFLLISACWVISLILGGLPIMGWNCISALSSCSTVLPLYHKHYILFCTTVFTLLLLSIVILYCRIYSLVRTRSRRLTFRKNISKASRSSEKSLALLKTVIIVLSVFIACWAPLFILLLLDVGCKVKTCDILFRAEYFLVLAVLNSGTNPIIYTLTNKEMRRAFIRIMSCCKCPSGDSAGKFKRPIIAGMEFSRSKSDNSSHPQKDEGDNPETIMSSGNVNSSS
Sequence of Sphingosine 1-phosphate receptor 2 (Homo sapiens) (O95136 whole entry): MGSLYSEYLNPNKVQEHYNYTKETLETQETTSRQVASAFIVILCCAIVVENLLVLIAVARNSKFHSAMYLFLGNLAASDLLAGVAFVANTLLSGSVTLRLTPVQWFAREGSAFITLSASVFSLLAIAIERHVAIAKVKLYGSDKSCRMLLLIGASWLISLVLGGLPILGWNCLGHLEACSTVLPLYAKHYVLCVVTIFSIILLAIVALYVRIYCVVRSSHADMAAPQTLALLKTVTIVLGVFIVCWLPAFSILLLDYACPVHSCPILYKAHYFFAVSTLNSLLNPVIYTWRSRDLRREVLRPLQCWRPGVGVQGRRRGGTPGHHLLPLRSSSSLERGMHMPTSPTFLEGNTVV

% binding [1] [%]	% binding [2] [%]	% binding [3] [%]	SMILES
55.1	–	–	CCCCCCCCCCCCC/C=C/[C@@H](O)[C@H](COP(=O)(O)O)NC
51.4	–	–	CCCCCCCCCCCCC/C=C/[C@@H](O)[C@H](COP(=O)(O)O)NCC
–	84	82	CCCCCCCCCCCCCC[C@@H](N)COP(=O)(O)O
